This is an account of results in ChEMBL document CHEMBL1772997 (J Med Chem, 2011).

Assay [1] deals with T1, Melatonin receptor type 1A (Homo sapiens, UniProt P48039). Description: Displacement of [125I]-2-iodomelatonin from human MT1 receptor expressed on CHO cells by microscintillation counting. In kind it is cell-based.
Assay [2] has as its target T2, Melatonin receptor type 1B (Homo sapiens, UniProt P49286).
T2 sequence (P49286 whole entry): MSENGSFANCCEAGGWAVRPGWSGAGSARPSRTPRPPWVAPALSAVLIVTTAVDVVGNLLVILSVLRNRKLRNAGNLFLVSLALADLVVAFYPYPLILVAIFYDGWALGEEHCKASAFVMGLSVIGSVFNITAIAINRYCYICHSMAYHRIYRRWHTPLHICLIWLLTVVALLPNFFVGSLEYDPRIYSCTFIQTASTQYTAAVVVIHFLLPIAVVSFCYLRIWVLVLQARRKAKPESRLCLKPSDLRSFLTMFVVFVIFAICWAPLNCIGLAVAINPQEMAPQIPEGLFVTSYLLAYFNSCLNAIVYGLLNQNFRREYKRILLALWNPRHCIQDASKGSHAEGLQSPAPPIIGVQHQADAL
The experiment in a line: Displacement of [125I]-2-iodomelatonin from human MT2 receptor expressed on CHO cells microscintillation counting. It counts as cell-based.

For another assay, the species on record is Homo sapiens. The experiment in a line: Selectivity ratio, ratio of Ki for human MT1 receptor over Ki for human MT2 receptor.
Assay [3] deals with T3, Melatonin receptor type 1B (Homo sapiens) (UniProt P49286).
T3 sequence (whole entry): T2 sequence (P49286 whole entry)
The experiment in a line: Ratio of compound Ki to melatonin Ki for human MT2 receptor expressed on CHO cells by radioligand displacement assay. It counts as cell-based. Put shortly: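 Membranes from CHO cells stably expressing human MT1 or MT2, in 50 mM Tris-HCl pH 7.7. Incubated with 2-[¹²⁵I]iodomelatonin, 40 pM for MT1 or 80 pM for MT2, 150 min at 25 °C. […] IC50 by three-parameter fit, Ki by Cheng–Prusoff using Kd 33.9 pM for MT1 and 72.6 pM for MT2.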

Assay [4] has as its target T1, Melatonin receptor type 1A. The experiment in a line: Agonist activity at human MT1 receptor expressed in CHO cells assessed as inhibition of forskolin-induced cAMP accumulation after 30 mins by EnVision Multilabel Plate Readers. In kind it is functional, cell-based.
The target of assay [5] is T3, Melatonin receptor type 1B (Homo sapiens). The experiment in a line: Partial agonist activity at human MT2 receptor expressed in CHO cells assessed as inhibition of forskolin-induced cAMP accumulation after 30 mins by EnVision Multilabel Plate Readers relative to control. In kind it is functional, cell-based. Put shortly:
(§1)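 Stable CHO line expressing human MT2, suspended in modified HBSS with 5 mM HEPES pH 7.4, 0.1% BSA, 100 μM IBMX and 100 μM Ro20-1724; 6 × 10⁴ cells/well. Compound added, then forskolin (final 2 μM), 30 min at room temperature; AlphaScreen cAMP read after 12 h in dark.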

Assay [6] relates to Mus musculus. Description: Chronobiotic activity in ICR mouse assessed as reentrainment for 8 hrs advance of dark phase at 3 mg/kg, ip administered 1 hr before dark period once daily for 3 days by running-wheel activity assay. In kind it is functional, organism-based. The arrangement: dose 3 mg/kg. The method, boiled down:
(§2)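 Male ICR mice (6 weeks old), housed individually with running wheels under 12/12 light/dark, habituated at least 2 weeks; dark phase then advanced 8 h and kept 14 days. Dosed ip once daily 1 h before dark from shift day, suspended in 0.5% methylcellulose saline, 10 mL/kg. Days to reentrainment: onset advanced >7 h for ≥3 consecutive days, else scored 14 days.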

Assay [7] addresses T2, Melatonin receptor type 1B. Description: Agonist activity at human MT2 receptor expressed in CHO cells assessed as inhibition of forskolin-induced cAMP accumulation after 30 mins by EnVision Multilabel Plate Readers. It counts as functional, cell-based.
Assay [8] deals with T3, Melatonin receptor type 1B (Homo sapiens). The experiment in a line: Agonist activity at human MT2 receptor expressed in CHO cells assessed as inhibition of forskolin-induced cAMP accumulation after 30 mins by EnVision Multilabel Plate Readers relative to control. It counts as functional, cell-based. Put shortly:
as §1

Assay [9] deals with Mus musculus. Description: Chronobiotic activity in ICR mouse assessed as reentrainment for 8 hrs advance of dark phase at 30 mg/kg, ip administered 1 hr before dark period once daily for 3 days by running-wheel activity assay. In kind it is functional, organism-based. Set-up: dose 30 mg/kg. The method, boiled down:
as §2

pEC50, pKi: −log10 of the molar value. Active and inactive are the calls of the source. No cut-off for these calls is given here.

T1 sequence (P48039 whole entry): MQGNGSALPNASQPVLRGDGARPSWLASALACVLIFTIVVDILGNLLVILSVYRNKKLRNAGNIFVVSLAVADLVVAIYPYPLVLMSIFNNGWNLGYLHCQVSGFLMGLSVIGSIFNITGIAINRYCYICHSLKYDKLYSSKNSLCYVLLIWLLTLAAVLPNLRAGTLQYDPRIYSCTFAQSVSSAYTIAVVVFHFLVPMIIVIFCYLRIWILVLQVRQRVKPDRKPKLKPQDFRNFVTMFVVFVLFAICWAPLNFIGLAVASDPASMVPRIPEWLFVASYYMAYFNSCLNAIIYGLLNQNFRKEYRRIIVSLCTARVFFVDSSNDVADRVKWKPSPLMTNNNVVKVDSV

With `CCC(=O)NCCC1=C(C(C)C)Cc2ccc3c(c21)CCO3`, the pKi was 10.89 in assay [1] and 10.96 in assay [2]. Besides, in the assay filed under Homo sapiens, the Ratio Ki amounted to 1.3.

For the molecule `COc1ccccc1C1=C(CCNC(C)=O)c2c(ccc3c2CCO3)C1`, the results for the negative logarithm of the Ki (pKi) in assay [1] and in [2] were 8.96 and 10.70, respectively. The Ratio Ki in the assay filed under Homo sapiens was 53.

As for `CC(C)C1=C(CCNC(=O)C(F)(F)F)c2c(ccc3c2CCO3)C1`, the negative logarithm of the Ki (pKi) in assay [1] is 10.49; in [2] it was 11.00. In addition, the Ratio Ki in the assay filed under Homo sapiens stood at 3.1.

Take `CC(=O)NCCC1=C(c2cccc(C(C)C)c2)Cc2ccc3c(c21)CCO3`: the results for the negative logarithm of the Ki (pKi) in assay [1] and in assay [2] were 7.89 and 10.96, respectively. In addition, the Ratio Ki in assay [3] was 19; in the assay listed under Homo sapiens it was 1200. Further, the pEC50 in assay [4] was 8.52. In addition, the Emax in assay [5] stood at 72.8%.

In the case of `CC(=O)NCCC1=C(c2ccc(C(C)(C)C)cc2)Cc2ccc3c(c21)CCO3`, the pKi was 8.85 in assay [1] and 9.11 in [2]. In the assay listed under Homo sapiens, the Ratio Ki came to 1.8.

Turning to `CC(=O)NCCC1=C(c2cccnc2)Cc2ccc3c(c21)CCO3`, the values for the negative-log Ki (pKi) in [1] and in assay [2] were 10.16 and 10.47, respectively. Moreover, in the assay listed under Homo sapiens, the Ratio Ki turned out to be 2.1.

For the molecule `CC(=O)NCCC1=C(Br)Cc2ccc3c(c21)CCO3`, the pKi in assay [1] is 11.06; in [2], 10.85. Also, in the assay filed under Homo sapiens, the Ratio Ki was 0.61.

Take `CC(=O)NCCC1=C(C(C)C)Cc2ccc3c(c21)CCO3`: the pKi was 10.62 in [1] and 10.74 in assay [2]. Moreover, the Ratio Ki in the assay filed under Homo sapiens was found to be 1.3.

As for `CC(=O)NCCC1=C(Cc2ccsc2)Cc2ccc3c(c21)CCO3`, the pKi in assay [1] was 9.06; in assay [2], 11.17. Further, the Ratio Ki in the assay listed under Homo sapiens was 132.

As to `CC(=O)NCCC1=C(CC2CCCCC2)Cc2ccc3c(c21)CCO3`, the pKi in assay [1] was 8.04; in [2] it was 10.92. Further, the result in the assay on Mus musculus [6] and in the assay with Mus musculus [9] was Active. Further, the Ratio Ki is 18 in [3] and 799 in the assay listed under Homo sapiens. Further, the negative logarithm of the EC50 (pEC50) in assay [4] was 8.35; in assay [7], 8.88. The Emax in assay [8] is 99%.

On to `CC(=O)NCCC1=C(c2ccccc2OC(C)C)Cc2ccc3c(c21)CCO3`, for which the negative logarithm of the Ki (pKi) in assay [1] was below 7.00; in assay [2], 9.47. Further, the Ratio Ki in the assay listed under Homo sapiens was above 292.

Turning to `CC(=O)NCCC1=C(Cc2ccccc2)Cc2ccc3c(c21)CCO3`, the pKi in [1] is 8.57; in assay [2], 11.07. In addition, in the assay filed under Homo sapiens, the Ratio Ki was 316. Besides, the pEC50 in [4] was 9.29. Further, the maximal effect (Emax) in [8] was 61.7%.

With `CC(=O)NCCC1=C(c2ccoc2)Cc2ccc3c(c21)CCO3`, the pKi was 11.19 in [1] and 11.02 in assay [2]. The Ratio Ki in the assay listed under Homo sapiens was determined as 0.68.

Regarding `COc1ccc(C2=C(CCNC(C)=O)c3c(ccc4c3CCO4)C2)cc1`, the results for the pKi in assay [1] and in assay [2] were 8.52 and 10.43, respectively. In addition, the Ratio Ki in the assay listed under Homo sapiens stood at 81.

Consider `CC(=O)NCCC1=CCc2ccc3c(c21)CCO3`, for which the negative-log Ki (pKi) in assay [1] is 10.35; in [2], 10.66. Besides, the Ratio Ki came out at 10 in assay [3] and 2.1 in the assay filed under Homo sapiens.

`CC(C)C1=C(CCNC(=O)C2CC2)c2c(ccc3c2CCO3)C1`: the negative logarithm of the Ki (pKi) is 9.96 in [1] and 10.46 in [2]. In the assay listed under Homo sapiens, the Ratio Ki amounted to 3.2.

For `CC(=O)NCCC1=C(c2csc3ccccc23)Cc2ccc3c(c21)CCO3`, the pKi in assay [1] is 8.89; in [2] it was 11.22. Moreover, the Ratio Ki in the assay listed under Homo sapiens stood at 220.

`COc1cccc(C2=C(CCNC(C)=O)c3c(ccc4c3CCO4)C2)c1`: the results for the negative logarithm of the Ki (pKi) in assay [1] and in assay [2] were 10.24 and 11.05, respectively. In addition, the Ratio Ki in the assay filed under Homo sapiens is 6.3.

On to `CCNC(=O)NCCC1=C(C(C)C)Cc2ccc3c(c21)CCO3`, for which the negative-log Ki (pKi) in assay [1] was 8.96; in [2], 10.08. In addition, in the assay listed under Homo sapiens, the Ratio Ki was 13.
